Experimental data taken from paper PMC4293705 (ChemPlusChem, 2012).
“And” between values parts separate entries of the source, which are not always exact repeats. Equal values may be shown once. Read-outs that look alike come from different tables or passages of the source. Marks after values point to notes of the source that are not given here.

Legend:
[1] = test system: MDA-MB-231 cells; assay: BrdU assay, MDA-MB-231 cell survival; assay type: cell-based; conditions: 48 h; for effect on MDA-MB-231 cell survival: 10^−8 to 10^−5 M
How it was run: (§1)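 Survival version of the BrdU kit assay. HUVEC (2 × 10^4/well) in 1 % FBS; MDA-MB-231 (1.5 × 10^4/well) in 0 % FBS; triplicate wells. After 24 h serum-free phenol-red-free synchronisation, cells exposed 48 h to test compound at 10−8–10−5 M. BrdU (0.01 mM final) added, re-incubated 2–24 h, OD at 450 and 595 nm. Normalised to untreated controls after background subtraction.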

[2] = log D determination by micro-HPLC; assay type: physicochemical; conditions: for log D: pH 7, n-octanol/phosphate buffer, HPLC
[3] = Protonation constants by potentiometric titration in H2O/DMSO; assay type: physicochemical; conditions: for pKa: H2O/DMSO (v/v 30:70) solution
How it was run: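 Ligand (10−4–10−5 M, from DMSO solutions) titrated in H2O/DMSO 30:70 v/v at I = 0.1 (KCl), 25 °C, under argon. Automated titration with carbonate-free KOH standardised against potassium hydrogen phthalate. Read on a glass electrode with Ag/AgCl reference; 120–150 points per titration; pKw 17.16. Constants from nonlinear least-squares refinement of the potentiometric data.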

[4] = test system: HUVEC; assay: Wound-healing assay, HUVEC migration; assay type: cell-based, human; conditions: 16 h; for effect on HUVEC migration versus control: 10^−6 to 10^−5 M
How it was run: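 HUVECs (4 × 10^5/well) plated on 0.2 % gelatin; wound made after 24 h on the confluent layer. Cells then treated 16 h with test compound (10−5 to 10−6 M) in phenol-red-free M199 with 10 % FBS and photographed at 16 h. Genistein 30 μg mL−1 and EGF 50 ng mL−1 as references. At least three experiments; mean ± SEM; ANOVA/Student's test.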

[5] = test system: human hepatocarcinoma HepaRG cells; assay: SDH activity; assay type: cell-based
[6] = test system: human hepatocarcinoma HepaRG cells; assay: Extracellular LDH leakage; assay type: cell-based; conditions: 72 h; for % LDH/control with Fe^III 20 μM / % LDH/control without Fe^III: cell supernatant
[7] = test system: MDA-MB-231 cells; assay: BrdU assay, MDA-MB-231 cell proliferation; assay type: cell-based; conditions: 48 h; for effect on MDA-MB-231 cell proliferation: 10^−8 to 10^−5 M
How it was run: (§2)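 HUVECs grown on 0.2 % gelatin in M199 with 20 % FBS and ECGS, passages 2–5. HUVEC seeded at 2 × 10^4 and MDA-MB-231 at 1.5 × 10^4 cells/well, in triplicate. Next day, G1-synchronised 24 h in serum-free phenol-red-free medium. Test compound (10−8–10−5 M) given in 10 % FBS for 48 h. BrdU (0.01 mM final) added for 2–24 h; OD read at 450/595 nm. Values background-subtracted and normalised to untreated controls.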

[8] = test system: HepaRG cells
[9] = test system: HUVEC; assay: Matrigel assay, HUVEC capillary-tube formation; assay type: cell-based, human; conditions: 16 h; for effect on HUVEC capillary tube formation versus control: 10^−6 to 10^−5 M
How it was run: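 Forty thousand HUVECs seeded on Matrigel in M199 with 10 % FBS containing test compound (10−5 to 10−6 M) and incubated 16 h. Capillary network length quantified by image analysis of micrographs. Untreated cells as control; genistein 30 μg mL−1 (inhibitor) and EGF 50 ng mL−1 (activator) as references. At least three separate experiments; mean ± SEM; ANOVA and Student's test.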

[10] = assay type: physicochemical; conditions: I = 0.1 M (KCl), T = 298 K, H2O/DMSO v/v 30:70; for Log β 1 1–3 (stability constant of Fe^III complex): 5a value by potentiometric and spectrophotometric titrations; for Log β 1 1–2 (stability constant of Fe^III complex): potentiometric and spectrophotometric titrations
How it was run: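 Performed in H2O/DMSO 30:70 v/v […], I = 0.1 (KCl), 25 °C under argon. Ligand at 10−4–10−5 M with EDTA-standardised FeCl3 at metal:ligand ratios 1:3, 1:2 and 1:1. Potentiometric and spectrophotometric titrations covered pH 1–13. For spectrophotometry, acidified FeIII–ligand solutions were titrated with KOH to pH 6.5, recording UV-visible spectra after each addition at 25.0 °C. pKw 17.16.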

[11] = test system: HUVEC; assay: BrdU assay, HUVEC survival; assay type: cell-based, human; conditions: 48 h; for effect on HUVEC survival: 10^−8 to 10^−5 M
How it was run: as §1

[12] = test system: HUVEC; assay: BrdU assay, HUVEC proliferation; assay type: cell-based, human; conditions: 48 h; for effect on HUVEC proliferation: 10^−8 to 10^−5 M
How it was run: as §2

[13] = reported value; cited from earlier work
[14] = reported in the literature; cited from earlier work
[15] = I = 0.1 M (KCl), T = 298 K, H2O/DMSO v/v 30:70
[16] = read-out: SDH, IC50 without Fe^III, HepaRG cells, 72 h treatment, MTT assay

Row | Compound | log D [2] | Log β 0 1–1 (overall protonation constant) [3, 15] | Log β 0 1–2 (overall protonation constant) [3, 15] | Log β 0 1–3 (overall protonation constant) [3, 15] | pKa1 [3, 15] | pKa2 [3, 15] | pKa3 [3, 15] | IC50 [5, 16] | % LDH/control with Fe^III 20 μM ([6]; compound 10 μM) | % LDH/control without Fe^III ([6]; compound 10 μM) | % LDH/control with Fe^III 20 μM ([6]; compound 100 μM) | % LDH/control without Fe^III ([6]; compound 100 μM) | membrane diffusion / presence in intracellular medium after cell lysis [8] | Log β 1 2–6 (stability constant of Fe^III complex) [10] | Log β 1 1–3 (stability constant of Fe^III complex) [10] | effect on MDA-MB-231 cell survival [1] | effect on HUVEC migration versus control [4] | effect on MDA-MB-231 cell proliferation [7] | effect on HUVEC capillary tube formation versus control [9] | Log β 1 1–2 (stability constant of Fe^III complex) [10] | also measured
1 | O=C(CCOCCOc1c2cccc1Cc1cccc(c1O)Cc1cccc(c1O)Cc1cccc(c1O)C2)Nc1ccc(-n2nc(-c3ccccc3O)nc2-c2ccccc2O)cc1 [5a, 25-{1-[2-(2-{4-[3,5-Bis-(2-hydroxyphenyl)-1,2,4-triazol-1-yl]phenyl}carbamoylethoxy)ethoxy]}-26,27,28-trihydroxycalix[4]arene] | 4.59 (±0.06) | −6.67(2) | −17.12(2) | −29.63(2) | 6.67 | 10.45 | 12.51 | 6 ± 1 µM | 67 ±6% | 105% and 105 ±11% | 187 ±5% | 200 ±15% | found in the intracellular medium | −19.23(8) | −1.74(1) ^[c] |  |  |  |  |  | decrease of MDA-MB-231 survival versus control ([1]; 10^−5 M): 58%; decrease of MDA-MB-231 survival versus control ([1]; 10^−6 M): 51%; reduction of HUVEC migration versus control ([4]; 10^−5 M): 59%; reduction of HUVEC migration versus control ([4]; 10^−6 M): 51%; concentrations at which the compound is cytostatic ([5]; HepaRG cells, 72 h, deduced from dose–effect curves): lower than 10 μM; SDH value relative to the control ([5]; compound 10 μM, HepaRG cells, 72 h): 6%; concentrations inducing a cytotoxic effect (membrane damage, LDH leakage) ([6]; deduced from dose–effect curves): higher than 10 μM; decrease of MDA-MB-231 cell proliferation versus control ([7]; 10^−5 M): 73%; decrease of MDA-MB-231 cell proliferation versus control ([7]; 10^−6 M): 62%; decrease of MDA-MB-231 cell proliferation versus control ([7]; 10^−7 M): 33%; decrease of HUVEC ability to form capillary tubes versus control ([9]; 10^−5 M): 48%; decrease of HUVEC ability to form capillary tubes versus control ([9]; 10^−6 M): 42%; decrease of HUVEC survival versus control ([11]; 10^−5 M): 65%; decrease of HUVEC survival versus control ([11]; 10^−6 M): 56%; decrease of HUVEC survival versus control ([11]; 10^−7 M): 28%; reduction of HUVEC proliferation versus control ([12]; 10^−5 M): 74%; reduction of HUVEC proliferation versus control ([12]; 10^−6 M): 51%; reduction of HUVEC proliferation versus control ([12]; 10^−7 M): 46%
2 | O=C(CCOCCOc1c2cccc1Cc1cccc(c1O)Cc1cccc(c1OCCOCCC(=O)Nc1ccc(-n3nc(-c4ccccc4O)nc3-c3ccccc3O)cc1)Cc1cccc(c1O)C2)Nc1ccc(-n2nc(-c3ccccc3O)nc2-c2ccccc2O)cc1 [5b, 25,27-Bis-{1-[2-(2-{4-[3,5-bis(2-hydroxyphenyl)-1,2,4-triazol-1-yl]-phenyl}carbamoylethoxy)ethoxy]}-26,28-dihydroxycalix[4]arene] | 3.49 (±0.05) | −9.88(3) | −21.11(3) | −33.21(3) | 9.88 | 11.23 | 12.10 | 90 ± 7 µM | 91 ±11% | 76 ±4% | 69 ±6% | 103 ±2% | found in the intracellular medium |  | −5.08(6) | did not show any effect | did not show any effect | did not show any effect | did not show any effect | −2.35(8) ^[c] | reduction of the lipophilicity in comparison with 5a ([2]; from log D at pH 7): about 12 fold; Log β 0 1–4 (overall protonation constant) [3, 15]: −46.38(6); Log β 0 1–5 (overall protonation constant) [3, 15]: −59.85(4); pKa4 [3, 15]: 13.17; pKa5 [3, 15]: 13.47; effect on HUVEC survival [11]: did not show any effect; effect on HUVEC proliferation [12]: did not show any effect
3 | O=C(O)c1ccc(-n2nc(-c3ccccc3O)nc2-c2ccccc2O)cc1 [ICL670, deferasirox, reference compound] |  | −5.56(5) | −16.55(7) | −29.53(7) |  |  |  |  | 80 ±5% | 87 ±7% | 88 ±1% | 101 ±13% |  | −20.35(8) | −6.48(9) | did not show any effect | did not show any effect | did not show any effect | did not show any effect | −1.06(9) ^[c] | log D [13]: −0.1; pKa ([3]; pKa1, I = 0.1 M (KCl), T = 298 K, H2O/DMSO v/v 30:70): 5.56; pKa ([3]; pKa2, I = 0.1 M (KCl), T = 298 K, H2O/DMSO v/v 30:70): 11; pKa ([3]; pKa3, I = 0.1 M (KCl), T = 298 K, H2O/DMSO v/v 30:70): 13; IC50 ([5]; Homo sapiens, HepaRG, 72 h, read-out: SDH, IC50 with Fe^III 20 μM): 61 ± 7 µM; IC50 ([5]; Homo sapiens, HepaRG, 72 h, read-out: SDH, IC50 without Fe^III): 11 ± 4 µM; pFe [14]: 23.5; Log β 1 2–5 (stability constant of Fe^III complex) [10]: −13.72(9); effect on HUVEC survival [11]: did not show any effect; effect on HUVEC proliferation [12]: did not show any effect
4 | Oc1c2cccc1Cc1cccc(c1O)Cc1cccc(c1O)Cc1cccc(c1O)C2 [compound 6, calix[4]arene] |  |  |  |  |  |  |  |  |  |  |  |  |  |  |  |  |  |  |  |  | pKa (easily deprotonated site of the calix[4]arene core) ([3]; acid–base properties in solution): 4.6
